# Screening data as filed in PubChem BioAssay.
# HUVEC prolif 384: inhibitors of HUVEC proliferation, primary screen, cell-based, 384-well; CellTiter-Glo luminescence, 72 h; stronger effect = lower value; viability, % at 10 µM (by protocol); actives 1.1% (n = 86,000);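 active means viability at or below 30%; inactive means viability above 30%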;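 further: 100% = median luminescence of DMSO-only cell control wells on each plate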
# tolC growth inh: growth inhibitors of E. coli tolC mutant, primary screen, strain BW25113 ΔtolC::kan, 384-well; OD615; growth inhibition, % at 10 µM (by protocol); actives 2.2% (n = 65,000);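 active means growth inhibition at or above a cutoff equal to the mean over every tested compound plus 3 SD, cut at about 60% in these data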;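 further: growth measured after 20 h incubation at 37 °C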
#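 Test system: tolC-deleted E. coli BW25113; medium: LB with kanamycin 50 µg/mL; compound: single-point testing at 10 µM; incubation: 20 h compound exposure of bacteria at 37 °C; signal: OD at 615 nm; evaluation: growth inhibition in percent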
# Jurkat viability: cytotoxicity toward Jurkat T cells, primary screen, cytotoxicity control, cell-based, Jurkat E6.1, 60K MLSMR library | AID 463, 2006 | inhibition, % at 4 µM | actives 1.2% (n = 56,000) | Jurkat E6.1 viability, ATP luminescence, 48 h;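 active means inhibition above the mean inhibition of all tested compounds plus 3 SD, cut at about 28% in these data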
# E coli WT exp: growth inhibitors of wild-type E. coli, primary screen, strain BW25113, expanded library, OD600; growth inhibition, % at 100 µM; OD600 absorbance; actives 0.15% (n = 98,000);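 active means growth inhibition above about 50% at one test dose, limit read from the data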;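 further: growth measured after 20 h incubation at 37 °C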
# Fibroblast inh: antiproliferative effect on LL 47 fibroblasts – human, LL 47 cells, CellTiter-Glo luminescence, primary screen; viability, % at 10 µM; LL 47 human lung fibroblast viability, ATP luminescence; stronger effect = lower value; AID 719, 2007; actives 1.1% (n = 85,000);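 active means viability at or below 50% in the single dose screen; inactive means viability above 50%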;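 further: compound exposure lasted 72 h before the ATP readout; 100% = median luminescence of untreated cell-only wells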
#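 test system = LL 47 human lung fibroblasts | amount = 1,150 fibroblasts seeded per well | medium = 15% FBS in IMEM | times = overnight cell rest, 72 h compound treatment at 37 °C | measured by = CellTiter-Glo luminescence measuring cellular ATP | read-out = viability percentage against median untreated-cell control | benchmarks = cell-only wells, no compound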
# H69AR inhibit: proliferation blockers of H69AR lung cancer cells, primary screen, cell-based, human, 86K library | H69AR lung tumor viability, ATP luminescence, 72 h; stronger effect = lower value | viability, % at 10 µM | actives 6% (n = 85,000) | AID 598, 2007;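 active means viability at or below 40%; inactive means viability above 40%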;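 further: multidrug resistant small cell line overexpressing MRP-1 efflux transporter; 100% = mean luminescence of untreated control wells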
# An asterisk follows results filed as active; x = no result shown. In the library only some 6.4% were active in any assay of this set; here they are far more common.
SMILES,HUVEC prolif 384,tolC growth inh,Jurkat viability,E coli WT exp,Fibroblast inh,H69AR inhibit
COc1ccc2[nH]c(=O)c(CN(CCO)S(=O)(=O)c3ccc4c(c3)OCCO4)cc2c1,87.5,-11.6,3.2,-10.0,102.9,76.3
O=C(c1ccc(C#CC2(O)CCCCC2)cc1)N1CCN(C(c2ccccc2)c2ccccc2)CC1,85.0,x,x,-14.0,100.2,34.0*
Cc1ccc(-n2nc(C)c3c(C)c(CCC(=O)NCc4ccco4)c(C)nc32)cc1,86.8,9.8,-3.9,-6.0,99.6,42.4
CCn1c(SCC(=O)Nc2sc3c(c2C#N)CCCC3)nnc1-c1ccncc1,99.2,x,x,x,97.0,0.9*
CCOc1cc(-c2c(C)c(C)nc(N)c2C#N)ccc1O,87.4,1.9,4.2,-9.0,98.8,69.5
O=C(C[n+]1cccc(NC(=O)c2ccccc2)c1)c1ccc(NC(=O)c2ccccc2)cc1,x,x,x,62.0*,x,x
Cc1cc(N2CCN(c3ccccc3)CC2)nc(-c2ccccc2O)n1,107.8,x,x,-11.0,101.6,88.5
O=C(COc1c(F)c(F)c(C(F)(F)F)c(F)c1F)Nc1ccc(N2CCOCC2)c(Cl)c1,106.6,100.0*,3.5,-21.0,101.8,81.2
Cc1oc(-c2cccc(Cl)c2)nc1CN1CCC(C(=O)N2CCN(c3ccccn3)CC2)CC1,35.0,-5.3,-3.8,x,74.4,33.3*
CC(=O)NS(=O)(=O)c1ccc(NC(=O)NC2CCCCC2)cc1,x,x,x,-10.0,x,x
COc1ccc(CCNC(=O)C2CCN(Cc3nc(-c4ccccc4C)oc3C)CC2)cc1OC,68.8,7.5,10.0,11.0,94.0,87.6
Cc1nc2c(C(=O)N3CCCC3)c[nH]n2c(=O)c1Cc1ccc(F)cc1Cl,94.6,-4.7,-9.8,x,95.9,88.3
COc1ccc2c(c1)c1ncnc(N3CCN(Cc4ccc5c(c4)OCO5)CC3)c1n2C,64.5,45.6,1.7,-1.0,91.1,27.6*
CN(O)/C=c1/ccc2c(n1)C(=O)C=CC=2,94.5,4.0,11.6,48.0,110.2,36.7*
CCCCOc1ccccc1Cn1c(=O)oc2ccc(C)cc21,x,69.9*,-5.9,-1.0,x,x
CCCc1nnc(SCC(=O)N2CCCCC2)n1CCCOC,102.6,x,x,4.0,105.3,97.2
CCC(=O)Nc1ccc(NC(=O)CSc2nnnn2-c2cccnc2)cc1C,x,x,x,0.0,x,x
N#Cc1cc(Oc2cccc3cccnc23)c(-n2nnc3ccccc32)cc1C#N,72.0,10.8,x,-10.0,83.7,17.8*
O=P(O)(CCCCP(=O)(O)CCc1ccccc1)CCc1ccccc1,86.8,-24.9,-13.3,x,96.3,94.1
Nc1cccc2c1C(=O)N(c1ccccc1)C2=O,x,-3.0,2.1,x,x,x
CCOC(=O)/C(C#N)=C\C1=C(N2CCCC2)CC(C)(CC)OC1 (stereo not drawn),88.4,x,x,x,112.8,36.2*
COC(=O)c1cc(=O)n(Cc2ccc(OC)c(OC)c2)c(=Nc2ccc(F)cc2)s1,17.3*,x,x,-5.0,12.4*,1.9*
COc1ccc(-c2noc(CN3CCC(Cc4ccccc4)CC3)n2)cc1,121.1,67.4*,-2.7,x,103.2,96.2
COc1ccc(C(=O)/C=C(\C)Nc2ccc(NC(C)=O)cc2)cc1,x,x,x,5.0,x,x
COc1cccc(C2/C(=C(\O)c3ccc4c(c3)OCCO4)C(=O)C(=O)N2CCN(C)C)c1 (stereo not drawn),115.2,10.3,x,-1.0,105.5,98.5
SMILES,HUVEC prolif 384,tolC growth inh,Jurkat viability,E coli WT exp,Fibroblast inh,H69AR inhibit
CCOC(=O)c1nnc(-c2ccccc2)nc1Oc1ccc(Cl)cc1,x,x,x,-4.0,x,x
CCCCOC(=O)Nc1ccc(C(=O)OCCC)cc1,93.3,67.3*,-1.6,5.0,96.5,92.3
O=C1NC(c2ccc3c(c2)OCO3)Oc2ccccc21 (stereo not drawn),96.3,-3.5,2.4,6.0,95.4,94.7
CCN1CCCC1CNC(=O)c1nn(-c2ccc(C)cc2)c(=O)c2c1c1ccccc1n2C (stereo not drawn),24.5*,-17.5,-0.6,x,46.0*,48.1
CC(C)C(=O)Nc1sc2c(c1-c1nc3ccccc3[nH]1)CCCC2,62.0,x,x,-17.0,98.1,48.7
CCCCCCC(=O)N(O)C1CC(=O)N(Cc2ccccc2)C1=O (stereo not drawn),76.4,2.1,-4.9,7.0,85.2,82.8
Cc1ccc2nc(-c3ccccn3)cc(C(=O)N3CCN(c4ncccn4)CC3)c2c1,80.5,-3.8,-2.1,0.0,106.5,56.8
COc1ccc2nc(NC(=O)CSc3nc4cccnc4n3C)sc2c1,54.4,5.8,6.5,-10.0,98.4,72.7
O=C(CSc1nnc(NCc2ccccc2)s1)c1ccco1,92.5,-8.6,1.0,12.0,105.6,84.8
CC1CCCN(c2nc3ccccc3nc2C(C#N)S(=O)(=O)c2cccs2)C1 (stereo not drawn),84.0,x,x,-2.0,111.3,106.9
CCOc1ccc(C2=C/C(=C/c3cccnc3)C(=O)O2)cc1,x,x,x,9.0,x,x
CC(=O)c1cccc(NC(=O)COc2ccc(S(=O)(=O)N3CCCCC3)cc2)c1,103.4,11.9,7.9,-1.0,103.7,62.9
CCOC(=O)N1CCN(C(=O)c2cc3sccc3n2C)CC1,x,1.9,-5.0,0.0,x,x
Cc1cc(C)n2nc(SCC(=O)Nc3c(C)n(C)n(-c4ccccc4)c3=O)nc2n1,87.4,x,x,-4.0,91.3,92.7
COc1cccc(-c2cc(C(F)(F)F)n3ncc(C(=O)NCC4CCCO4)c3n2)c1 (stereo not drawn),70.3,-9.8,3.8,-6.0,104.0,59.7
Cc1ccc(-n2c(C)cc(C(=O)COC(=O)c3c(C)noc3C)c2C)cc1,83.4,82.4*,20.6,-9.0,97.7,59.1
Cc1nc(Cl)c(C(=O)NC(=O)Nc2cccc(C(F)(F)F)c2)c(C)c1[N+](=O)[O-],78.1,x,x,x,94.0,6.7*
Brc1ccccc1-c1nnc2sc(-c3ccc4c(c3)OCCO4)nn12,72.2,13.0,16.0,-4.0,86.8,16.5*
CCCCCCOc1ccc(/C(N)=N/O)cc1,79.7,4.7,97.3*,21.0,92.2,35.3*
COc1ccc2cc3c(N)nn(C(=O)Cc4ccccc4OC)c3nc2c1,28.0*,18.6,14.3,-16.0,68.0,46.3
CCN(CC)S(=O)(=O)c1ccc(-c2nnc(SCc3nnc(-c4ccc(C)cc4)o3)o2)cc1,33.0,-10.6,-1.9,-10.0,77.5,3.3*
Cc1cc(C)cc(N2C(=O)C3C4C=CC(C4)C3C2=O)c1 (stereo not drawn),93.3,-11.7,0.3,6.0,100.7,88.1
FC(F)(F)c1cccc(N2CCN(c3nnnn3-c3ccccc3)CC2)c1,98.5,69.3*,7.6,1.0,98.0,72.5
O=C(CCSc1nc2ccccc2o1)N1CCOCC1,90.9,-11.2,8.0,0.0,99.4,100.0
